Consider one compound from ChEMBL document CHEMBL4834396, “Molecular Recognition and Imaging of Human Telomeric G-Quadruplex DNA in Live Cells: A Systematic Advancement of Thiazole Orange Scaffold To Enhance Binding Specificity and Inhibition of Gene Expression” (J Med Chem, 2021).

For assay [1], the system named is rRNA. The assay is described as follows: Binding affinity to rRNA (unknown origin) assessed as equilibrium binding constant at 5 uM at 25 degreeC […]. It counts as nucleic-acid assay. In outline: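 Fluorescence titration: ligand 5 μM in 10 mM Tris-HCl pH 7.4 with 60 mM KCl, nucleic acid added until saturation, 25 °C. Keq from nonlinear fit of F/F0 to an independent-site model.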

In assay [2] the test system is Quadruplex DNA [UNDEFINED MUTATION]. The assay is described as follows: Effect on confirmation of telomeric Htg24 G-quadruplex DNA T6G mutant (unknown origin) assessed as hybrid topology at 5 uM at pH 7.4 by circular dichroism analysis. Conditions: Homo sapiens. It counts as nucleic-acid assay. A digest of the protocol:
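CD spectra recorded on G4-DNA and ligand, each at 5 μM, in 10 mM Tris-HCl, pH 7.4, with 60 mM KCl. Scan range 220–340 nm in a 1 mm quartz cuvette, 1 nm bandwidth and step, 0.5 s/point. Each spectrum is the average of three scans.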
On the technique in general: Circular dichroism is widely used to follow secondary structure.

Assay [3] shares this test system. The assay can be described thus: Binding affinity to telomeric Htg24 G-quadruplex DNA G3A mutant (unknown origin) assessed as negative fluorescence signal at 5 uM under pH condition 7.4 by fluorescence titration analysis. It counts as nucleic-acid assay. Conditions: Homo sapiens. In outline: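 Ligand held at 5 μM and mixed with each Htg24 point mutant in Tris-HCl buffer containing 60 mM KCl, pH 7.4. Fluorescence was read, and the signal change was computed as (F mutant − F wild type)/F wild type.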

For assay [4] the test system is unchanged. The assay is described as follows: Binding affinity to telomeric Htg24 G-quadruplex DNA G17T mutant (unknown origin) assessed as negative fluorescence signal at 5 uM under pH condition 7.4 by fluorescence titration analysis. It counts as nucleic-acid assay. The following applies: Homo sapiens. A digest of the protocol: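 Ligand 5 μM mixed with wild-type or point-mutant Htg24 in Tris-HCl buffer with 60 mM KCl; signal change calculated as (F mutant − F wild type)/F wild type.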

Assay [5] deals with Quadruplex DNA. The assay is described as follows: Binding affinity to telomeric Htg24 G-quadruplex DNA (unknown origin) assessed as stroke shift under at 480 to 483 nm at pH 7.4 by spectrophotometric method.

Structures are written as SMILES. Activity calls are given as the source filed them. No cut-off for these calls is given here.

As to `CN(C)c1ccc(/C=C/c2cc(/C=C3\Sc4ccccc4N3CCCN3CCOCC3)c3ccccc3[n+]2C)cc1.[I-]`, the Kb in assay [1] turned out to be 620000 M⁻¹. Further, the result in assay [2], in assay [3] and in assay [4] was Active. The Activity in assay [5] is 162 nm.
